The test system of data set [1] is HUVEC. The experiment in a line: Effect on total Src expression in VEGF-induced HUVEC at 1 to 20 uM pre-incubated for 2 hrs followed by VEGF stimulation and measured after 15 mins by Western blot analysis. The format is ADME, cell-based. Particulars: human, 0.25 h. The procedure, abridged:
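HUVECs serum-starved overnight, pretreated with compound (methods: 1, 2.5, 5, 10 μM for 2 h; legend: 1, 5, 10, 20 μM for 1.5 h), then VEGF 50 ng/mL (methods: VEGF165, 15 min; legend: 30 min); lysates equalized by Bradford, ~20 μg protein resolved on gradient SDS-PAGE, immunoblotted, ECL detection.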
On the technique in general: A western blot detects proteins with antibodies after separation by electrophoresis.

Data set [2] addresses Vascular endothelial growth factor receptor 2 (Homo sapiens) (UniProt P35968). As to the kind of experiment: Inhibition of VEGFR2 in VEGF-stimulated HUVEC assessed as downregulation of Src phosphorylation at Tyr416 residue at 1 to 10 uM pre-incubated for 2 hrs followed by VEGF stimulation and measured after 15 mins by Western blot analysis. The data set is classed as cell-based.

The test system of data set [3] is HT-29. As to the kind of experiment: Induction of apoptosis in human HT-29 cells assessed as late apoptotic cells at 1 uM after 24 hrs by Annexin V-FITC/propidium iodide staining based flow cytometric analysis (reference value: 13.4%). Particulars: ht-29, 24 h. The data set is classed as cell-based. A general note: Flow cytometry measures light scatter and fluorescence of single cells or particles in a stream.

Data set [4] addresses Mitogen-activated protein kinase 1 (Homo sapiens) (UniProt P28482). The experiment in a line: Inhibition of ERK2 (unknown origin) at 10 uM using myelin basic protein as substrate in presence of [gamma-33P]-ATP by scintillation counting analysis relative to control. The essentials:
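Radiometric kinase panel run by a contract lab. Kinase (5–10 mU) in 25 mM Tris pH 7.5, 0.02 mM EGTA, 0.66 mg/mL myelin basic protein, magnesium acetate and [γ-33P]-ATP (about 500 cpm/pmol). Started with Mg-ATP mix, 40 min at room temperature, stopped with 3% phosphoric acid. Spotted on P30 filters, washed in 75 mM phosphoric acid and methanol, scintillation counted. Mean ± SD of three independent experiments.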

Data set [5] concerns HUVEC. As to the kind of experiment: Induction of apoptosis in VEGF-stimulated HUVEC assessed as late apoptotic cells at 10 uM after 24 hrs by Annexin V-FITC/propidium iodide staining based flow cytometric analysis (reference value: 11.3%). Particulars: human. The format is cell-based. The essentials:
(§1)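 HUVECs plated at 5×10^5 per well and treated 24 h with 1, 5, 10 or 20 μM. Detached and adherent cells were pooled, washed in ice-cold PBS and resuspended in fresh medium. 1×10^5 cells were stained with annexin-V-FITC in annexin-V buffer for 20 min in the dark, then PI (50 μg/mL) was added. Read-out by flow cytometry.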

Data set [6] has as its system HUVEC. The experiment in a line: Induction of apoptosis in VEGF-stimulated HUVEC assessed as late apoptotic cells at 5 uM after 24 hrs by Annexin V-FITC/propidium iodide staining based flow cytometric analysis (reference value: 11.3%). The data set is classed as cell-based. Particulars: human. The essentials: as §1
For data set [7], the system named is HUVEC. The experiment in a line: Induction of apoptosis in VEGF-stimulated HUVEC assessed as early apoptotic cells at 1 uM after 24 hrs by Annexin V-FITC/propidium iodide staining based flow cytometric analysis (reference value: 7%). The data set is classed as cell-based. The conditions noted are these: human. The essentials: as §1
Data set [8] concerns HUVEC. As to the kind of experiment: Induction of apoptosis in VEGF-stimulated HUVEC assessed as necrotic cells at 1 uM after 24 hrs by Annexin V-FITC/propidium iodide staining based flow cytometric analysis (reference value: 12.1%). The data set is classed as cell-based. Particulars: human. The essentials:
as §1

For data set [9], the system named is HT-29. The experiment in a line: Downregulation of MMP9 expression in human HT-29 cells after 24 hrs by immunoblot analysis. The format is functional, cell-based.
The nature of data set [10]: Induction of apoptosis in human HT-29 cells assessed as viable cells at 5 uM after 24 hrs by Annexin V-FITC/propidium iodide staining based flow cytometric analysis (reference value: 80.8 to 81.1%). Particulars: read-out: Activity. The format is cell-based.
A short description of data set [11]: Induction of apoptosis in VEGF-stimulated HUVEC assessed as viable cells at 10 uM after 24 hrs by Annexin V-FITC/propidium iodide staining based flow cytometric analysis (reference value: 69.6%). The format is cell-based. Particulars: human, read-out: Activity. The procedure, abridged: as §1
The subject of data set [12] is HT-29. The experiment in a line: Induction of apoptosis in human HT-29 cells assessed as necrotic cells at 20 uM after 24 hrs by Annexin V-FITC/propidium iodide staining based flow cytometric analysis (reference value: 3.9%). Particulars: ht-29, 24 h. The format is cell-based.
A short description of data set [13]: Induction of apoptosis in human HT-29 cells assessed as viable cells at 10 uM after 24 hrs by Annexin V-FITC/propidium iodide staining based flow cytometric analysis (reference value: 80.8%). The data set is classed as cell-based. Particulars: read-out: Activity.
The subject of data set [14] is HUVEC. The experiment in a line: Antiinvasive activity in HUVEC assessed as inhibition of VEGF-induced cell invasion at 10 uM after 6 hrs by crystal violet staining based transwell assay relative to control. The data set is classed as functional. Particulars: Homo sapiens. The essentials:
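Transwell: 1×10⁴ HUVECs in serum-free M200 in top chamber with vehicle or compound; bottom chamber M200 with 10% FBS; 6 h at 37°C; cells on membrane underside fixed in 4% paraformaldehyde, stained 0.1% crystal violet, imaged and counted.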

The test system of data set [15] is HT-29. As to the kind of experiment: Induction of apoptosis in human HT-29 cells assessed as PARP cleavage up to 20 uM after 24 to 72 hrs by Western blot analysis. The format is cell-based.
In data set [16] the test system is HT-29. As to the kind of experiment: Induction of apoptosis in human HT-29 cells assessed as early apoptotic cells at 5 uM after 72 hrs by Annexin V-FITC/propidium iodide staining based flow cytometric analysis (reference value: 5.3%). The data set is classed as cell-based. Particulars: ht-29, 72 h.
The test system of data set [17] is HT-29. As to the kind of experiment: Downregulation of VEGF mRNA expression in human HT-29 cells after 24 hrs by RT-qPCR assay. The format is functional, cell-based. The procedure, abridged:
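HT29 cells treated with 1, 5, 10 or 20 μM for 24 h; total RNA extracted with TRIzol; SYBR Green qPCR, 40 cycles of 5 s at 95°C and 60 s at 60°C in 20-μL reactions.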
(In general: Real-time PCR tracks product formation cycle by cycle.)

Data set [18] has as its system HT-29. As to the kind of experiment: Inhibition of Akt/mTOR signalling in human HT-29 cells assessed as reduction in STAT3 phosphorylation at Tyr705 residue incubated for 24 hrs by immunoblot analysis. The format is cell-based. The procedure, abridged:
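HT29 cells were exposed to the indicated concentrations for 24 h. Cell lysates were then immunoblotted for the phosphorylated proteins.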

The subject of data set [19] is HUVEC. The experiment in a line: Inhibition of Akt/mTOR signalling in VEGF-induced HUVEC assessed as reduction in AKT phosphorylation at Ser473 residue at 1 to 20 uM pre-incubated for 1.5 hrs followed by VEGF stimulation and measured after 30 mins by Western blot analysis. The data set is classed as cell-based. The conditions noted are these: Homo sapiens. The essentials:
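HUVECs were starved overnight, pretreated 1.5 h with 1, 5, 10 or 20 μM, then stimulated with VEGF (50 ng/mL) for 30 min. Lysates were equalized by Bradford assay, about 20 μg protein was resolved on gradient SDS-PAGE and immunoblotted with phospho-specific antibodies. Detection by HRP secondary antibodies and ECL.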

In data set [20] the test system is HUVEC. The experiment in a line: Antiangiogenic activity in HUVEC assessed as inhibition of VEGF-induced capillary like tube formation at 5 uM preincubated with VEGF for 20 mins followed by compound addition measured after 6 hrs by matrigel based tube formation assay relative to control. The format is functional. Particulars: Homo sapiens. The procedure, abridged: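 Matrigel (100 μL) set 1 h at 37°C; 2×10⁴ HUVECs in M200 with 10% FBS added per well plus 10 ng/mL VEGF; compound added after 20 min; incubated 6 h at 37°C, then capillary-like structures photographed.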

The source made the active and inactive calls. The calls are words filed in the database; no cut-off is given here.

Chain of Mitogen-activated protein kinase 1 (Homo sapiens) (P28482 whole entry): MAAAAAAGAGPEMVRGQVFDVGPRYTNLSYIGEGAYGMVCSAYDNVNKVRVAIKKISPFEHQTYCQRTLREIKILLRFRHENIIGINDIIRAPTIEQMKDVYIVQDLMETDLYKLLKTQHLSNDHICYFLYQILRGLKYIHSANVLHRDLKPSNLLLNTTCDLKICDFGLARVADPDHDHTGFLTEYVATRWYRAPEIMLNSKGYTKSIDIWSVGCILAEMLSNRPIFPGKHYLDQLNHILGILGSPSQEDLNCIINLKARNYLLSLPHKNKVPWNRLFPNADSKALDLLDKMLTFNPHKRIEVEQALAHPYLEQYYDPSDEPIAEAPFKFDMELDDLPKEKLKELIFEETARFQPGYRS
Chain of Vascular endothelial growth factor receptor 2 (Homo sapiens) (P35968 whole entry): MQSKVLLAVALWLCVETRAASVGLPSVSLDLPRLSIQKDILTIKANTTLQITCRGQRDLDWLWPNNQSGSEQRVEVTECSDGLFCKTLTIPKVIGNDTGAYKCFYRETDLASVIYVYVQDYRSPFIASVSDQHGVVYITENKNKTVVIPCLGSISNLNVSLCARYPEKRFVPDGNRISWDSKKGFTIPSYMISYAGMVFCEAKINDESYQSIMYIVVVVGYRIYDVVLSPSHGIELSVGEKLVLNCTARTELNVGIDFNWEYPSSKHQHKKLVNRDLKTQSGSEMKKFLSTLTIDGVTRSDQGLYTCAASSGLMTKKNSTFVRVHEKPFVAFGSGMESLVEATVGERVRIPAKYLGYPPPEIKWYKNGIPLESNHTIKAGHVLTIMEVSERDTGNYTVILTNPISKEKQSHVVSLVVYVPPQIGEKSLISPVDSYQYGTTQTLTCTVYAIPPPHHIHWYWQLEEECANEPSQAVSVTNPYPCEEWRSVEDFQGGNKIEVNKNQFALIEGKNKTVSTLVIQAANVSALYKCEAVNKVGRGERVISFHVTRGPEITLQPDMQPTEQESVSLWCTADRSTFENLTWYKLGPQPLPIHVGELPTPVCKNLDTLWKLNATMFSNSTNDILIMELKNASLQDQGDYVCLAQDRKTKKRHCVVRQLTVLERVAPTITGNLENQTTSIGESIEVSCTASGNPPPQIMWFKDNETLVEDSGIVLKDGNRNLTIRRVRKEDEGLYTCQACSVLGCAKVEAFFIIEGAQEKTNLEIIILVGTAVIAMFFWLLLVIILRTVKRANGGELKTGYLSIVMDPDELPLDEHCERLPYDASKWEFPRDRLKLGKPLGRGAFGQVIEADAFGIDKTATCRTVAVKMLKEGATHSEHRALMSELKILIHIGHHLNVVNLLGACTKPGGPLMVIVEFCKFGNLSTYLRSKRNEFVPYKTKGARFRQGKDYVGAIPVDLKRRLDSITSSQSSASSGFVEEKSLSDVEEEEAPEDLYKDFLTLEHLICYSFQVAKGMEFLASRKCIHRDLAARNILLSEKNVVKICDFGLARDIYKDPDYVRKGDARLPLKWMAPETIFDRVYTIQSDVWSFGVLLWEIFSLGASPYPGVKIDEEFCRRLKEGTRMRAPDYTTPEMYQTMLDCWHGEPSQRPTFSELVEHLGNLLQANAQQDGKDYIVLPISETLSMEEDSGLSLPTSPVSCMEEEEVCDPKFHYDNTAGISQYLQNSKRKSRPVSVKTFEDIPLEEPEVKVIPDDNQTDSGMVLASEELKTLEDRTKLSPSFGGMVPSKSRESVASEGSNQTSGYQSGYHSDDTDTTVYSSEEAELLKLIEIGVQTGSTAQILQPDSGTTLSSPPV

By inhibition is commonly meant how much of the control response was suppressed. As to `COc1ccc(NC(=O)c2cccc(/C=C3\CC(=O)N(c4ccc(C)cc4)C3=O)c2)cc1`, the Activity result in data set [1] is given as “Not Active”; in data set [3], 14.4%; in data set [5], 11.7%; in data set [6] it was 9.7%; in [7], 10.7%; in data set [8], 6.2%. Besides, the figures for the Activity in data set [12], in data set [15] and in data set [16] were 2.3%, “Non-Toxic” and 9.8%, respectively. The inhibition result in [2] and in data set [19] was “Active” each time. Further, the inhibition in [4] is 50 to 70%; in [9] it was “Dose-dependent effect”; in data set [18], “Dose-dependent effect”. In addition, the viability at 24 h, 5 µM in data set [10] lay within 75.8 to 77.9%. Moreover, the viability at 24 h, 10 µM in data set [11] turned out to be 72%; in data set [13], 77.2%. In data set [14], the inhibition at 10 µM is 50%. In addition, the inhibition result in data set [17] was “inactive”. The inhibition at 5 µM in [20] was 80%.

The values are drawn from ChEMBL document CHEMBL4396917, “Synthesis and biological evaluation of novel benzylidene-succinimide derivatives as noncytotoxic antiangiogenic inhibitors with anticolorectal cancer activity in vivo” (Eur J Med Chem, 2019).
